From paper PMC4391825 (Chembiochem : a European journal of chemical biology, 2014) come the findings set out here.

What all share (assay type): biochemical
The target in experiment [1] is T1, SaPanK (Staphylococcus aureus, UniProt Q8NVG0).
T1 sequence (Q8NVG0 1-267): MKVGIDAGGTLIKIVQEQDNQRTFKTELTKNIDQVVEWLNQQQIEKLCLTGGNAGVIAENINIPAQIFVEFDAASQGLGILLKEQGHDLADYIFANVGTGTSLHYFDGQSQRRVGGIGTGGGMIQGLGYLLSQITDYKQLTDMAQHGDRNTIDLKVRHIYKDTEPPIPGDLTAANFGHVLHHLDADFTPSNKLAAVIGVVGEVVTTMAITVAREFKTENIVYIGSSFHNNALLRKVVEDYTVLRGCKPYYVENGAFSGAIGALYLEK
Nature of the experiment: RP-HPLC of stepwise conversion to […]a. To be noted: ATP, MgCl2; 100 mM Tris-HCl pH 7.60, 25 °C (large-scale mixture).

In experiment [2] the target is T1, SaPanK. Nature of the experiment: RP-HPLC of stepwise conversion to […]b. To be noted: ATP, MgCl2; 100 mM Tris-HCl pH 7.60, 25 °C (large-scale mixture).
A further experiment deals with T2, PhaECAv (Allochromatium vinosum, UniProt P45370).
T2 sequence (P45370 1-355): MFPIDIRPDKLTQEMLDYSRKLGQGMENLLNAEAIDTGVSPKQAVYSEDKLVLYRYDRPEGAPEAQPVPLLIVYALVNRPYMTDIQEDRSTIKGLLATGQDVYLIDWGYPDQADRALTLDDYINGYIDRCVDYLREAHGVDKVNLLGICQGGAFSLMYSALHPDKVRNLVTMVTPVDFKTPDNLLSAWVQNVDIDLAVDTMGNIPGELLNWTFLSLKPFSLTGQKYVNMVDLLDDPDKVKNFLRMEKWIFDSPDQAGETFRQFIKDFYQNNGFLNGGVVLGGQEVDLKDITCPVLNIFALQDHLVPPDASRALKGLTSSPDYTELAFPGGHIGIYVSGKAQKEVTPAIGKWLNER
T2 sequence (P45372 1-357 partner): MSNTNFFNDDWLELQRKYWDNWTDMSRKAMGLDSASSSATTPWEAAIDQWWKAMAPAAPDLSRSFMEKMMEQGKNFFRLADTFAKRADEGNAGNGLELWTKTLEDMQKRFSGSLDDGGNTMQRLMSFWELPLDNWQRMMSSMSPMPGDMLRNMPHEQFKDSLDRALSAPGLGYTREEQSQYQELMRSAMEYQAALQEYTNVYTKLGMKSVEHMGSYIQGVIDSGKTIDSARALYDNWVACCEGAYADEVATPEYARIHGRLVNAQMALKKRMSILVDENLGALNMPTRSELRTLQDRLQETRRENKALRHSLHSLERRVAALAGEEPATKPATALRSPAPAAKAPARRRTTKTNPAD
Put plainly: continuous DTNB assay of CoA release, SigmaPlot fit. The essentials: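 Purified wild-type PhaECAv at 5.80 nM, assayed at 30 °C in 100 mM KPi (pH 7.80) with 0.30 mM DTNB, 2 mg/mL BSA, HBCoA 0.025 to 1.60 mM, and test compound at varied concentrations. CoA release followed as A412 (ε 13.7 mM−1cm−1). Rates were taken from the initial fast-phase slope, in duplicate, and fitted to Michaelis-Menten inhibition models; Lineweaver-Burk plots assigned the mode.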

`CCCC(=O)O[C@H](C)CC(=O)O[C@H](C)CC(=O)CCCNC(=O)CCNC(=O)[C@H](O)C(C)(C)CO` [17a, (R)-((R)-7-(3-((R)-2,4-dihydroxy-3,3-dimethylbutanamido)propanamido)-4-oxoheptan-2-yl) 3-(butyryloxy)butanoate]: the “RP-HPLC of stepwise conversion to 24a” value at SaPanK [1] is “with sequential additions of SaPanK, EcCoaD, and EcCoaE, the resulting products were eluted faster”.

For the compound `CCCC(=O)O[C@H](C)CC(=O)O[C@H](C)CC(=O)O[C@H](C)CC(=O)CCCNC(=O)CCNC(=O)[C@H](O)C(C)(C)CO` [17b, (R)-((R)-7-(3-((R)-2,4-dihydroxy-3,3-dimethylbutanamido)propanamido)-4-oxoheptan-2-yl) 3-((R)-3-(butyryloxy)butanoyloxy)butanoate], the “RP-HPLC of stepwise conversion to 24b” value at SaPanK [2] was “with sequential additions of SaPanK, EcCoaD, and EcCoaE, the resulting products were eluted faster”.

In general, Ki refers to a dissociation constant, usually derived from enzyme kinetics or from competition with a known ligand. Read a high Ki as lower affinity. For `CCCC(=O)O[C@H](C)CC(=O)O[C@H](C)CC(=O)CCCNC(=O)CCNC(=O)[C@H](O)C(C)(C)COP(=O)(O)OP(=O)(O)OC[C@H]1O[C@@H](n2cnc3c(N)ncnc32)[C@H](O)[C@@H]1OP(=O)(O)O` [26a, sT-CH2-CoA], on PhaECAv, the Ki came to 600 ± 30 µM.

At PhaECAv, `CCCC(=O)O[C@H](C)CC(=O)O[C@H](C)CC(=O)O[C@H](C)CC(=O)CCCNC(=O)CCNC(=O)[C@H](O)C(C)(C)COP(=O)(O)OP(=O)(O)OC[C@H]1O[C@@H](n2cnc3c(N)ncnc32)[C@H](O)[C@@H]1OP(=O)(O)O` [26b, sTet-CH2-CoA] showed a Ki of 500 ± 30 µM.

As for `CCCC(=O)O[C@H](C)CC(=O)O[C@H](C)CC=O` [compound 29, sT-aldehyde], at PhaECAv, the Ki was determined as 3130 ± 470 µM.
